According to publication PMC7449315 (Journal for Immunotherapy of Cancer, 2020):

Test: phase I trial: safety and tolerability
Format: in vivo, human
How it was run: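 Fifteen patients were dosed orally twice daily (three per cohort, 100–800 mg). AEs, DLTs, physical exams, vital signs, ECGs and laboratory chemistry, hematology and coagulation were recorded from first dose to end of treatment. AEs were graded by the investigator using NCI CTCAE v4.03. DLTs were assessed in cycle 1 (days 1–28): grade ≥3 or immune-related non-hematologic events, and grade ≥4 hematologic events.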

[1] = 800 mg two times per day, one patient

NS(=O)(=O)[C@H]1CC[C@](F)(CC[C@H]2c3ccccc3-c3cncn32)CC1 [M4112]
Aspartate aminotransferase increased (600 mg two times per day (n=3)): 0 (0.0) n (%) | Blood alkaline phosphatase increased (600 mg two times per day (n=3)): 1 (33.3) n (%) | Blood creatine phosphokinase increased (600 mg two times per day (n=3)): 0 (0.0) n (%) | Blood creatinine increased (600 mg two times per day (n=3)): 1 (33.3) n (%) | Cough (600 mg two times per day (n=3)): 0 (0.0) n (%) | DLT (600 mg two times per day (n=3)): no DLTs were observed | Decreased appetite (600 mg two times per day (n=3)): 0 (0.0) n (%) | Dehydration (600 mg two times per day (n=3)): 1 (33.3) n (%) | Diarrhea (600 mg two times per day (n=3)): 2 (66.7) n (%) | Dyspepsia (600 mg two times per day (n=3)): 0 (0.0) n (%) | Dysphagia (600 mg two times per day (n=3)): 0 (0.0) n (%) | Fatigue (600 mg two times per day (n=3)): 1 (33.3) n (%) | Fever (600 mg two times per day (n=3)): 0 (0.0) n (%) | Gamma-glutamyl transferase increased (600 mg two times per day (n=3)): 1 (33.3) n (%) | Hypercalcemia (600 mg two times per day (n=3)): 0 (0.0) n (%) | Lipase increased (600 mg two times per day (n=3)): 2 (66.7) n (%) | Lymphocyte count decreased (600 mg two times per day (n=3)): 0 (0.0) n (%) | Maculopapular rash (600 mg two times per day (n=3)): 0 (0.0) n (%) | Nausea (600 mg two times per day (n=3)): 1 (33.3) n (%) | Palmar-plantar erythrodysesthesia syndrome (600 mg two times per day (n=3)): 0 (0.0) n (%) | Platelet count decreased (600 mg two times per day (n=3)): 0 (0.0) n (%) | Tumor pain (600 mg two times per day (n=3)): 1 (33.3) n (%) | Vomiting (600 mg two times per day (n=3)): 1 (33.3) n (%) | median probability of a DLT (Bayesian model estimate) (800 mg): 20.5% | probability of a DLT, 95% credible interval (800 mg): 3.1%–62.2 | Abdominal distension (800 mg two times per day (n=3)): 0 (0.0) n (%) | Abdominal pain (800 mg two times per day (n=3)): 0 (0.0) n (%) | Alanine aminotransferase increased (800 mg two times per day (n=3)): 1 (33.3) n (%) | Amylase increased (800 mg two times per day (n=3)): 0 (0.0) n (%) | Anemia of malignant disease (800 mg two times per day (n=3)): 0 (0.0) n (%) | Any AE (800 mg two times per day (n=3)): 3 (100) n (%) | Any SAE (800 mg two times per day (n=3)): 1 (33.3) n (%) | Aspartate aminotransferase increased (800 mg two times per day (n=3)): 2 (66.7) n (%) | Blood alkaline phosphatase increased (800 mg two times per day (n=3)): 1 (33.3) n (%) | Blood creatine phosphokinase increased (800 mg two times per day (n=3)): 1 (33.3) n (%) | Blood creatinine increased (800 mg two times per day (n=3)): 1 (33.3) n (%) | Cough (800 mg two times per day (n=3)): 0 (0.0) n (%) | Decreased appetite (800 mg two times per day (n=3)): 1 (33.3) n (%) | Dehydration (800 mg two times per day (n=3)): 0 (0.0) n (%) | Diarrhea (800 mg two times per day (n=3)): 0 (0.0) n (%) | Dyspepsia (800 mg two times per day (n=3)): 0 (0.0) n (%) | Dysphagia (800 mg two times per day (n=3)): 0 (0.0) n (%) | Fatigue (800 mg two times per day (n=3)): 1 (33.3) n (%) | Fever (800 mg two times per day (n=3)): 1 (33.3) n (%) | Gamma-glutamyl transferase increased (800 mg two times per day (n=3)): 1 (33.3) n (%) | Hypercalcemia (800 mg two times per day (n=3)): 0 (0.0) n (%) | Lipase increased (800 mg two times per day (n=3)): 0 (0.0) n (%) | Lymphocyte count decreased (800 mg two times per day (n=3)): 1 (33.3) n (%) | Maculopapular rash (800 mg two times per day (n=3)): 0 (0.0) n (%) | Nausea (800 mg two times per day (n=3)): 1 (33.3) n (%) | Palmar-plantar erythrodysesthesia syndrome (800 mg two times per day (n=3)): 0 (0.0) n (%) | Platelet count decreased (800 mg two times per day (n=3)): 1 (33.3) n (%) | Tumor pain (800 mg two times per day (n=3)): 0 (0.0) n (%) | Vomiting (800 mg two times per day (n=3)): 0 (0.0) n (%) | time to resolution of the DLT after treatment withdrawal (800 mg two times per day, grade 3 allergic dermatitis with fever and hypotension): ≤ 6 h | DLT during cycle 1 [1]: grade 3 allergic dermatitis | QT prolongation resulting in dose reduction (not a DLT) [1]: grade 2 QT prolongation | Abdominal distension (Total (N=15)): 2 (13.3) n (%) | Abdominal pain (Total (N=15)): 2 (13.3) n (%) | Alanine aminotransferase increased (Total (N=15)): 2 (13.3) n (%) | Amylase increased (Total (N=15)): 2 (13.3) n (%) | Anemia of malignant disease (Total (N=15)): 2 (13.3) n (%) | Any AE (Total (N=15)): 15 (100) n (%) | Any SAE (Total (N=15)): 3 (20.0) n (%) | Aspartate aminotransferase increased (Total (N=15)): 2 (13.3) n (%) | Blood alkaline phosphatase increased (Total (N=15)): 2 (13.3) n (%) | Blood creatine phosphokinase increased (Total (N=15)): 3 (20.0) n (%) | Blood creatinine increased (Total (N=15)): 3 (20.0) n (%) | Cough (Total (N=15)): 3 (20.0) n (%) | Decreased appetite (Total (N=15)): 3 (20.0) n (%) | Dehydration (Total (N=15)): 2 (13.3) n (%) | Diarrhea (Total (N=15)): 3 (20.0) n (%) | Dyspepsia (Total (N=15)): 2 (13.3) n (%) | Dysphagia (Total (N=15)): 2 (13.3) n (%) | Fatigue (Total (N=15)): 5 (33.3) n (%) | Fever (Total (N=15)): 2 (13.3) n (%) | Gamma-glutamyl transferase increased (Total (N=15)): 2 (13.3) n (%) | Hypercalcemia (Total (N=15)): 2 (13.3) n (%) | Lipase increased (Total (N=15)): 3 (20.0) n (%) | Lymphocyte count decreased (Total (N=15)): 2 (13.3) n (%) | Maculopapular rash (Total (N=15)): 2 (13.3) n (%) | Nausea (Total (N=15)): 4 (26.7) n (%) | Palmar-plantar erythrodysesthesia syndrome (Total (N=15)): 2 (13.3) n (%) | Platelet count decreased (Total (N=15)): 2 (13.3) n (%) | Tumor pain (Total (N=15)): 2 (13.3) n (%) | Vomiting (Total (N=15)): 4 (26.7) n (%) | deaths during the dose-escalation phase (all doses): no deaths reported | TEAE fatigue (all patients (N=15)): 33.3% | TEAE nausea (all patients (N=15)): 26.7% | TEAE vomiting (all patients (N=15)): 26.7% | MTD (doses up to 800 mg two times per day): no MTD was defined | RP2D (in vivo): not established | serious TEAE (one patient, 400 mg two times per day cohort, unrelated to treatment): grade 3 disease progression | serious TEAE (one patient, 600 mg two times per day cohort, unrelated to treatment): grade 2 ascites | serious TEAE (one patient, 800 mg two times per day cohort, related to treatment): grade 3 allergic dermatitis | patients who discontinued M4112 treatment due to TEAEs (two of 15 patients): 13.3%
